Results published in ChEMBL document CHEMBL5058577, “EUbOPEN Chemogenomics Library 2 (Multiplex)” (2022).

Tested on: HEK-293T
Experiment: Multiplex assay against HEK293T
Assay type: toxicity, cell-based
Settings: human
Summary of the method: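 Live cells carried four stains from seeding: Hoechst33342, BioTracker Green Microtubule Cytoskeleton Dye, MitoTracker Red and Annexin V Alexa Fluor 680. They were imaged on a CQ1 microscope at 37°C and 5% CO2 after compound addition. Using CellPathfinder machine-learning gating, cells were split into Hoechst high-intensity objects or normal cells, normal cells into healthy, pyknosed or fragmented nuclei, and pyknosed cells into mitotic or apoptotic; tubulin, mitochondrial-mass and membrane-permeability phenotypes are per cents of healthy-nucleus cells.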

[1] = 12 h, 1 µM, compound concentration 1 uM, replicate 1
[2] = 12 h, 1 µM, compound concentration 1 uM, replicate 2
[3] = 12 h, 10 µM, compound concentration 10 uM, replicate 1
[4] = 12 h, 10 µM, compound concentration 10 uM, replicate 2
[5] = 24 h, 1 µM, compound concentration 1 uM, replicate 1
[6] = 24 h, 1 µM, compound concentration 1 uM, replicate 2
[7] = 24 h, 10 µM, compound concentration 10 uM, replicate 1
[8] = 24 h, 10 µM, compound concentration 10 uM, replicate 2
[9] = 48 h, 1 µM, compound concentration 1 uM, replicate 1
[10] = 48 h, 1 µM, compound concentration 1 uM, replicate 2
[11] = 48 h, 10 µM, compound concentration 10 uM, replicate 1
[12] = 48 h, 10 µM, compound concentration 10 uM, replicate 2

CSCC[C@H](NC=O)C(=O)N[C@@H](CC(C)C)C(=O)N[C@@H](Cc1ccccc1)C(=O)O
Population Mitochondria Different-Phenotype (%) [1]: 47% | Population Tubulin-Different-Phenotype (%) [1]: 23% | Total Cell Count [1]: 466 | Population Apoptotic (%) [2]: 28% | Population Mitochondria Different-Phenotype (%) [2]: 57% | Population Mitotic Cells (%) [2]: 71% | Population Tubulin-Different-Phenotype (%) [2]: 16% | Total Cell Count [2]: 437 | Population Mitochondria Different-Phenotype (%) [3]: 52% | Population Tubulin-Different-Phenotype (%) [3]: 37% | Total Cell Count [3]: 366 | Population Apoptotic (%) [4]: 54% | Population Mitochondria Different-Phenotype (%) [4]: 64% | Population Mitotic Cells (%) [4]: 45% | Population Tubulin-Different-Phenotype (%) [4]: 31% | Total Cell Count [4]: 375 | Population Apoptotic (%) [5]: 21% | Population Mitochondria Different-Phenotype (%) [5]: 21% | Population Mitotic Cells (%) [5]: 78% | Population Tubulin-Different-Phenotype (%) [5]: 14% | Total Cell Count [5]: 679 | Population Mitochondria Different-Phenotype (%) [6]: 37% | Population Tubulin-Different-Phenotype (%) [6]: 12% | Total Cell Count [6]: 550 | Population Apoptotic (%) [7]: 25% | Population Mitochondria Different-Phenotype (%) [7]: 38% | Population Mitotic Cells (%) [7]: 75% | Population Tubulin-Different-Phenotype (%) [7]: 25% | Total Cell Count [7]: 479 | Population Apoptotic (%) [8]: 36% | Population Mitochondria Different-Phenotype (%) [8]: 53% | Population Mitotic Cells (%) [8]: 64% | Population Tubulin-Different-Phenotype (%) [8]: 22% | Total Cell Count [8]: 490 | Population Apoptotic (%) [9]: 29% | Population Mitochondria Different-Phenotype (%) [9]: 12% | Population Tubulin-Different-Phenotype (%) [9]: 12% | Total Cell Count [9]: 1154 | Population Apoptotic (%) [10]: 20% | Population Mitochondria Different-Phenotype (%) [10]: 17% | Population Mitotic Cells (%) [10]: 79% | Total Cell Count [10]: 838 | Population Apoptotic (%) [11]: 28% | Population Mitochondria Different-Phenotype (%) [11]: 24% | Population Mitotic Cells (%) [11]: 71% | Population Tubulin-Different-Phenotype (%) [11]: 12% | Total Cell Count [11]: 704 | Population Apoptotic (%) [12]: 36% | Population Mitochondria Different-Phenotype (%) [12]: 28% | Population Mitotic Cells (%) [12]: 63% | Population Tubulin-Different-Phenotype (%) [12]: 14% | Total Cell Count [12]: 674

CCCN1CCC[C@@H]2Cc3n[nH]cc3C[C@H]21.Cl [QUINPIROLE HYDROCHLORIDE]
Population Apoptotic (%) [1]: 32% | Population Fragmented Nuclei (%) [1]: 6% | Population Healthy Nuclei (%) [1]: 84% | Population Hoechst High Intensity Objects (%) [1]: 6% | Population Membrane Permeable-Phenotype (%) [1]: 0% | Population Mitochondria Different-Phenotype (%) [1]: 37% | Population Mitotic Cells (%) [1]: 67% | Population Normal (%) [1]: 93% | Population Pyknosed Nuclei (%) [1]: 9% | Population Tubulin-Different-Phenotype (%) [1]: 22% | Total Cell Count [1]: 447 | Population Apoptotic (%) [2]: 63% | Population Fragmented Nuclei (%) [2]: 4% | Population Healthy Nuclei (%) [2]: 82% | Population Hoechst High Intensity Objects (%) [2]: 3% | Population Mitochondria Different-Phenotype (%) [2]: 67% | Population Mitotic Cells (%) [2]: 36% | Population Normal (%) [2]: 96% | Population Pyknosed Nuclei (%) [2]: 12% | Population Tubulin-Different-Phenotype (%) [2]: 26% | Total Cell Count [2]: 294 | Population Apoptotic (%) [3]: 55% | Population Fragmented Nuclei (%) [3]: 11% | Population Healthy Nuclei (%) [3]: 72% | Population Hoechst High Intensity Objects (%) [3]: 9% | Population Membrane Permeable-Phenotype (%) [3]: 0% | Population Mitochondria Different-Phenotype (%) [3]: 53% | Population Mitotic Cells (%) [3]: 44% | Population Normal (%) [3]: 90% | Population Pyknosed Nuclei (%) [3]: 15% | Population Tubulin-Different-Phenotype (%) [3]: 40% | Total Cell Count [3]: 381 | Population Apoptotic (%) [4]: 46% | Population Fragmented Nuclei (%) [4]: 5% | Population Healthy Nuclei (%) [4]: 78% | Population Hoechst High Intensity Objects (%) [4]: 5% | Population Mitochondria Different-Phenotype (%) [4]: 69% | Population Mitotic Cells (%) [4]: 53% | Population Normal (%) [4]: 94% | Population Pyknosed Nuclei (%) [4]: 16% | Population Tubulin-Different-Phenotype (%) [4]: 26% | Total Cell Count [4]: 312 | Population Apoptotic (%) [5]: 30% | Population Fragmented Nuclei (%) [5]: 12% | Population Healthy Nuclei (%) [5]: 79% | Population Hoechst High Intensity Objects (%) [5]: 3% | Population Membrane Permeable-Phenotype (%) [5]: 0% | Population Mitochondria Different-Phenotype (%) [5]: 17% | Population Mitotic Cells (%) [5]: 70% | Population Normal (%) [5]: 96% | Population Pyknosed Nuclei (%) [5]: 8% | Population Tubulin-Different-Phenotype (%) [5]: 14% | Total Cell Count [5]: 600 | Population Apoptotic (%) [6]: 29% | Population Fragmented Nuclei (%) [6]: 8% | Population Healthy Nuclei (%) [6]: 81% | Population Hoechst High Intensity Objects (%) [6]: 2% | Population Mitochondria Different-Phenotype (%) [6]: 37% | Population Normal (%) [6]: 97% | Population Pyknosed Nuclei (%) [6]: 9% | Population Tubulin-Different-Phenotype (%) [6]: 16% | Total Cell Count [6]: 390 | Population Apoptotic (%) [7]: 45% | Population Fragmented Nuclei (%) [7]: 10% | Population Healthy Nuclei (%) [7]: 77% | Population Hoechst High Intensity Objects (%) [7]: 4% | Population Membrane Permeable-Phenotype (%) [7]: 0% | Population Mitochondria Different-Phenotype (%) [7]: 38% | Population Mitotic Cells (%) [7]: 54% | Population Normal (%) [7]: 95% | Population Pyknosed Nuclei (%) [7]: 11% | Population Tubulin-Different-Phenotype (%) [7]: 27% | Total Cell Count [7]: 529 | Population Apoptotic (%) [8]: 43% | Population Fragmented Nuclei (%) [8]: 7% | Population Healthy Nuclei (%) [8]: 78% | Population Hoechst High Intensity Objects (%) [8]: 2% | Population Mitochondria Different-Phenotype (%) [8]: 43% | Population Mitotic Cells (%) [8]: 56% | Population Normal (%) [8]: 97% | Population Pyknosed Nuclei (%) [8]: 13% | Population Tubulin-Different-Phenotype (%) [8]: 13% | Total Cell Count [8]: 406 | Population Apoptotic (%) [9]: 21% | Population Fragmented Nuclei (%) [9]: 16% | Population Healthy Nuclei (%) [9]: 76% | Population Hoechst High Intensity Objects (%) [9]: 1% | Population Membrane Permeable-Phenotype (%) [9]: 1% | Population Mitochondria Different-Phenotype (%) [9]: 9% | Population Mitotic Cells (%) [9]: 78% | Population Normal (%) [9]: 98% | Population Pyknosed Nuclei (%) [9]: 6% | Population Tubulin-Different-Phenotype (%) [9]: 10% | Total Cell Count [9]: 1105 | Population Apoptotic (%) [10]: 33% | Population Fragmented Nuclei (%) [10]: 11% | Population Healthy Nuclei (%) [10]: 84% | Population Hoechst High Intensity Objects (%) [10]: 2% | Population Mitochondria Different-Phenotype (%) [10]: 19% | Population Mitotic Cells (%) [10]: 66% | Population Pyknosed Nuclei (%) [10]: 4% | Population Tubulin-Different-Phenotype (%) [10]: 8% | Total Cell Count [10]: 649 | Population Apoptotic (%) [11]: 40% | Population Fragmented Nuclei (%) [11]: 15% | Population Healthy Nuclei (%) [11]: 78% | Population Hoechst High Intensity Objects (%) [11]: 2% | Population Membrane Permeable-Phenotype (%) [11]: 1% | Population Mitochondria Different-Phenotype (%) [11]: 23% | Population Mitotic Cells (%) [11]: 59% | Population Normal (%) [11]: 97% | Population Pyknosed Nuclei (%) [11]: 6% | Population Tubulin-Different-Phenotype (%) [11]: 15% | Total Cell Count [11]: 772 | Population Apoptotic (%) [12]: 33% | Population Fragmented Nuclei (%) [12]: 13% | Population Healthy Nuclei (%) [12]: 80% | Population Hoechst High Intensity Objects (%) [12]: 1% | Population Membrane Permeable-Phenotype (%) [12]: 0% | Population Mitochondria Different-Phenotype (%) [12]: 28% | Population Mitotic Cells (%) [12]: 66% | Population Normal (%) [12]: 98% | Population Tubulin-Different-Phenotype (%) [12]: 13% | Total Cell Count [12]: 654
